Experimental data: ChEMBL document CHEMBL3414485, “Development of cyclic NGR peptides with thioether linkage: structure and dynamics determining deamidation and bioactivity” (J Med Chem, 2015)
Activity calls are given as the source filed them. The calls are words filed in the database; no cut-off is given here. Where a SMILES comes first, the peptide text is derived from it. Bridges are numbered along the chain shown (N, C = ends).

Tests used:
[1] = Chemical stability PBS buffer at pH 7.4 at 1 mg/ml at room temperature assessed as ratio of Asn-containing cyclic peptides after 24 hrs by HPLC method; format: physicochemical; conditions: read-out: Stability
Summary of the method: (§1)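 Peptide at 1.0 mg/mL (~2 mM). Buffer runs at room temperature: 0.2 M NH4OAc pH 5.0, PBS pH 7.4 or 0.1 M Tris pH 8.1. Medium runs at 37 °C in DMEM GlutaMAX-I with 10% FCS and gentamicin 160 μg/mL. Sampled at 24 and 48 h by analytical RP-HPLC. Asn/isoAsp/Asp ratio taken from peak AUC, species identified by MS and Asp reference peptides.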

[2] = Chemical stability 0.2M NH4OAc at pH 5.0 at 1 mg/ml at room temperature assessed as ratio of Asn-containing cyclic peptides after 24 hrs by HPLC method; format: physicochemical; conditions: 0.2 M NH4OAc buffer, read-out: Stability; summary of the method: as §1
[3] = Chemical stability DMEM cell culture medium at pH 7.3 at 1 mg/ml at 37 degC assessed as ratio of Asn-containing cyclic peptides after 24 hrs by HPLC method; format: physicochemical; conditions: read-out: Stability; summary of the method: as §1
[4] = Chemical stability PBS buffer at pH 7.4 at 1 mg/ml at room temperature assessed as ratio of Asn-containing cyclic peptides after 48 hrs by HPLC method; format: physicochemical; conditions: read-out: Stability; summary of the method: as §1
[5] = Chemical stability 0.2M NH4OAc at pH 5.0 at 1 mg/ml at room temperature assessed as ratio of Asn-containing cyclic peptides after 48 hrs by HPLC method; format: physicochemical; conditions: 0.2 M NH4OAc buffer, read-out: Stability; summary of the method: as §1
[6] = Chemical stability 0.1M Tris buffer at pH 8.1 at 1 mg/ml at room temperature assessed as ratio of Asn-containing cyclic peptides after 48 hrs by HPLC method; format: physicochemical; conditions: read-out: Stability; summary of the method: as §1
[7] = biological target: T1, Integrin alpha-V/beta-3 (Homo sapiens) (UniProt P05106+P06756); experiment: Binding affinity to integrin alphav beta3 receptor assessed as receptor-mediated cell adhesion in human A2058 cells at 10 nM to 1 uM and measured every 20 seconds for 25 hrs at 10 kHz by xCELLigence SP system based method
Summary of the method: (§2)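 A2058 human melanoma cells grown in RPMI 1640 with 10% FCS, 2 mM L-glutamine and penicillin/streptomycin at 37 °C, 5% CO2. Electrodes coated 20 min at 4 °C with peptide (10-fold dilutions in 0.1% gelatin/PBS), dried 5 min. Background read 30 min, then 10^4 cells/well added. Impedance recorded every 20 s for 25 h at 10 kHz, in triplicate. ΔCI at 5, 10 and 25 h, normalized to gelatin-only control (100%).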

[8] = Chemical stability 0.1M Tris buffer at pH 8.1 at 1 mg/ml at room temperature assessed as ratio of Asn-containing cyclic peptides after 24 hrs by HPLC method; format: physicochemical; conditions: read-out: Stability; summary of the method: as §1
[9] = biological target: T1, Integrin alpha-V/beta-3 (Homo sapiens); experiment: Binding affinity to integrin alphav beta3 receptor assessed as receptor-mediated cell adhesion in human A2058 cells at 10 nM to 100 nM and measured every 20 seconds for 5 to 25 hrs at 10 kHz by xCELLigence SP system based method; summary of the method: as §2
[10] = Chemical stability DMEM cell culture medium at pH 7.3 at 1 mg/ml at 37 degC assessed as ratio of Asn-containing cyclic peptides after 48 hrs by HPLC method; format: physicochemical; conditions: read-out: Stability; summary of the method: as §1
[11] = biological target: T1, Integrin alpha-V/beta-3 (Homo sapiens); experiment: Binding affinity to integrin alphav beta3 receptor assessed as receptor-mediated cell adhesion in human A2058 cells at 1 uM and measured every 20 seconds for 5 to 25 hrs at 10 kHz by xCELLigence SP system based method; summary of the method: as §2
[12] = biological target: T1, Integrin alpha-V/beta-3 (Homo sapiens); experiment: Binding affinity to integrin alphav beta3 receptor assessed as receptor-mediated cell adhesion in human A2058 cells at 10 nM to 1 uM and measured every 20 seconds for >5 hrs at 10 kHz by xCELLigence SP system based method; summary of the method: as §2
[13] = biological target: T1, Integrin alpha-V/beta-3 (Homo sapiens); experiment: Binding affinity to integrin alphav beta3 receptor assessed as receptor-mediated cell adhesion in human A2058 cells at 100 nM and measured every 20 seconds for 25 hrs at 10 kHz by xCELLigence SP system based method; summary of the method: as §2

SMILES | remaining at 24 h, 1 mg/ml [1] [%] | remaining at 24 h, 1 mg/ml [2] [%] | remaining at 24 h, 1 mg/ml [3] [%] | remaining at 48 h, 1 mg/ml [4] [%] | remaining at 48 h, 1 mg/ml [5] [%] | remaining at 48 h, 1 mg/ml [6] [%] | Activity [7] | remaining at 24 h, 1 mg/ml [8] [%] | Activity [9] | remaining at 48 h, 1 mg/ml [10] [%] | Activity [11] | Activity [12] | Activity [13]
N=C(N)NCCC[C@@H]1NC(=O)CNC(=O)[C@H](CC(N)=O)NC(=O)CCSC[C@@H](C(N)=O)NC1=O | 94 | 100 | 0 | 89 | 99 | 73 | Active | 86 |  |  |  |  | 
CC(=O)N[C@H]1CSSC[C@@H](C(N)=O)NC(=O)[C@H](CCCNC(=N)N)NC(=O)CNC(=O)[C@H](CC(N)=O)NC1=O (Ac-CNGRC-NH2; disulfide 1-5) | 96 |  | 46 | 93 | 100 | 71 |  | 85 | Active | 0 |  |  | 
N=C(N)NCCC[C@@H]1NC(=O)CNC(=O)[C@H](CC(N)=O)NC(=O)[C@H](CCCCN)NC(=O)CC[C@@H](C(N)=O)NC1=O (KNGRE-NH2; lactam N-5) |  |  | 92 | 100 | 100 | 100 |  |  | Active | 54 | inactive |  | 
N=C(N)NCCC[C@@H]1NC(=O)CNC(=O)[C@H](CC(N)=O)NC(=O)CSCCC(C(N)=O)NC1=O (single isomer, unassigned) | 64 | 100 | 0 | 44 | 96 | 43 | inactive | 66 |  |  |  |  | 
N=C(N)NCCC[C@@H]1NC(=O)CNC(=O)[C@H](CC(N)=O)NC(=O)[C@H](CCCCN)NC(=O)CSC[C@@H](C(N)=O)NC1=O ({CH2CO}-KNGRC-NH2; thioether N-5) | 58 | 100 | 0 | 43 | 90 | 15 | inactive | 36 |  |  |  |  | 
N=C(N)NCCC[C@@H]1NC(=O)CNC(=O)[C@H](CC(N)=O)NC(=O)CSC[C@@H](C(N)=O)NC1=O ({CH2CO}-NGRC-NH2; thioether N-4) | 36 | 85 | 0 | 15 | 67 | 13 |  | 19 |  |  |  | Active | Active
N=C(N)NCCC[C@@H]1NC(=O)CNC(=O)[C@H](CC(N)=O)NC(=O)[C@@H]2CCCN2C(=O)CSC[C@@H](C(N)=O)NC1=O ({CH2CO}-PNGRC-NH2; thioether N-5) | 86 | 100 |  | 75 | 98 | 47 | inactive | 67 |  |  |  |  | 
